Where “and” joins values, the source holds several entries; their conditions need not be identical. Identical values can stand only once. Entries after “also recorded” stand apart in the source; their conditions may differ. Marks after values point to notes of the source that are not given here.
How the values were obtained:
[1] = test system: patients with advanced or metastatic solid tumors; assay: Safety, tolerability and DLTs; format: in vivo, human; settings: for Treatment-related AE: decreased appetite / Treatment-related AE: fatigue / Treatment-related AE: hyperglycemia / Treatment-related AE: pruritus / Treatment-related AE: rash: all patients (17)
Summary of the method: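 3 + 3 escalation starting at 16 mg/day once daily or 24 mg/day intermittent (4 days on/3 days off) in 21-day cycles. AEs graded by CTCAE v5.0. DLTs were selected lab abnormalities or AEs at least possibly drug-related during cycle 1, assessed in patients with a DLT or ≥80% of planned doses taken.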

Plasma pharmacokinetics = format: in vivo, human
Summary of the method: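 Dose-escalation patients had blood drawn predose and 0.5, 1, 2, 3, 4, 6 and 24 h post-dose on cycle 1 day 1, and on cycle 1 day 8 for once-daily dosing only. Plasma parameters came from noncompartmental analysis in patients with evaluable plasma concentration data. Values are geometric means with geometric CV%, plus day 8/day 1 accumulation ratios of Cmax and AUC0-24.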

[2] = Japanese phase I study; cited from earlier work
[3] = test system: refractory gastrointestinal cancers / advanced solid tumors; settings: cited from earlier work
kinases = settings: cited from earlier work
[4] = all patients (N = 17), any grade
[5] = all patients (N = 17), grade ≥3
[6] = dose escalation intermittent 24 mg (n = 4)
[7] = dose escalation intermittent 28 mg (n = 3)
[8] = dose escalation intermittent total (n = 7), any grade
[9] = dose escalation intermittent total (n = 7), grade ≥3
[10] = dose escalation o.d. 16 mg (n = 3)
[11] = dose escalation o.d. 20 mg (n = 6)
[12] = dose escalation o.d. total (n = 9), any grade
[13] = dose escalation o.d. total (n = 9), grade ≥3
[14] = two intermittent dosing groups (n = 7)
[15] = cycle 1 day 1, 16 mg o.d., individual values (N = 2)
[16] = cycle 1 day 1, 20 mg o.d., N = 6, geometric mean (CV%)
[17] = cycle 1 day 1, 24 mg intermittent, N = 4, geometric mean (CV%)
[18] = cycle 1 day 1, 28 mg intermittent, N = 3, geometric mean (CV%)
[19] = cycle 1 day 8, 16 mg o.d., N = 3, geometric mean (CV%)
[20] = cycle 1 day 8, 20 mg o.d., N = 6, geometric mean (CV%)

## C[C@]1(O)C[C@@](N)(c2ccc(-c3nc4n(c3-c3ccccc3)COc3ccncc3-4)cc2)C1 [TAS-117]
[1]; 16 mg o.d.
  DLTs: no DLTs
[1]; 20 mg o.d., grade 3 neutropenic infection, dose not modified
  Time to resolution of DLT: ≤ 6 days
[1]; 20 mg o.d., one patient
  DLT event: grade 3 neutropenic infection
[1]; 28 mg intermittent dosing, two patients
  DLT event: grade 3 oral mucositis; also recorded: grade 3 stomatitis
[1]; 28 mg intermittent, TAS-117 paused, per patient
  Time to resolution of DLT (stomatitis): ≤ 6 days and ≤ 7 days
[1]; 16-mg o.d. dose cohort
  Grade ≥3 TRAEs: 33.3%
  TRAEs: 66.7%
[1]; 16-mg o.d. dose level
  TRAEs reported: rash (grade 3) and hyperglycemia (grade 2)
[1]; 20-mg o.d. dose cohort
  Grade ≥3 TRAEs: 66.7%
  TRAEs: 100%
[1]; 20-mg o.d. dose group
  Patients with treatment discontinued due to a TRAE: 50.0%
[1]; 20-mg o.d. dose level, out of six
  Patients with grade ≥3 TRAEs: four
[1]; 24-mg intermittent dose group
  Any-grade TRAEs: 50.0%
  Grade ≥3 TRAEs: 25.0%
[1]; 28-mg intermittent dose group
  Any-grade TRAEs: 100.0%
  Grade ≥3 TRAEs: 66.7%
[1]; DRC 16 mg o.d. (n = 1)
  Patients with any TRAE: 0 n (%)
[1]; all grade
  Treatment-related AE: decreased appetite: 17.6%
  Treatment-related AE: fatigue: 35.3%
  Treatment-related AE: hyperglycemia: 29.4%
  Treatment-related AE: pruritus: 29.4%
  Treatment-related AE: rash: 58.8%
[1]; grade ≥3
  Treatment-related AE: decreased appetite: 0%
  Treatment-related AE: fatigue: 1%
  Treatment-related AE: hyperglycemia: 1%
  Treatment-related AE: pruritus: 0%
  Treatment-related AE: rash: 17.6%
[1]; [4]
  Patients with any TRAE: 13 (76.5) n (%)
  TRAE: Decreased appetite: 3 (17.6) n (%)
  TRAE: Diarrhea: 3 (17.6) n (%)
  TRAE: Fatigue: 6 (35.3) n (%)
  TRAE: Hyperglycemia: 5 (29.4) n (%)
  TRAE: Nausea: 2 (11.8) n (%)
  TRAE: Pruritus: 5 (29.4) n (%)
  TRAE: Rash: 10 (58.8) n (%)
  TRAE: Rash maculopapular: 2 (11.8) n (%)
  TRAE: Stomatitis: 3 (17.6) n (%)
[1]; [5]
  Patients with any TRAE: 8 (47.1) n (%)
  TRAE: Fatigue: 1 (5.9) n (%)
  TRAE: Hyperglycemia: 1 (5.9) n (%)
  TRAE: Rash: 3 (17.6) n (%)
  TRAE: Rash maculopapular: 2 (11.8) n (%)
  TRAE: Stomatitis: 2 (11.8) n (%)
[1]; at the RP2D, 16 mg o.d.
  Tolerability: tolerable, with a manageable safety profile; also recorded: tolerable, with a manageable AE profile
[1]; [6]
  Patients with any TRAE: 2 (50.0) n (%)
  TRAE: Fatigue: 2 (50.0) n (%)
  TRAE: Hyperglycemia: 1 (25.0) n (%)
  TRAE: Pruritus: 2 (50.0) n (%)
  TRAE: Rash: 2 (50.0) n (%)
[1]; [7]
  Patients with any TRAE: 3 (100) n (%)
  TRAE: Decreased appetite: 2 (66.7) n (%)
  TRAE: Fatigue: 2 (66.7) n (%)
  TRAE: Hyperglycemia: 2 (66.7) n (%)
  TRAE: Pruritus: 2 (66.7) n (%)
  TRAE: Rash: 2 (66.7) n (%)
  TRAE: Rash maculopapular: 1 (33.3) n (%)
  TRAE: Stomatitis: 3 (100) n (%)
[1]; [8]
  Patients with any TRAE: 5 (71.4) n (%)
  TRAE: Decreased appetite: 2 (28.6) n (%)
  TRAE: Diarrhea: 1 (14.3) n (%)
  TRAE: Fatigue: 4 (57.1) n (%)
  TRAE: Hyperglycemia: 3 (42.9) n (%)
  TRAE: Nausea: 1 (14.3) n (%)
  TRAE: Pruritus: 4 (57.1) n (%)
  TRAE: Rash: 4 (57.1) n (%)
  TRAE: Rash maculopapular: 1 (14.3) n (%)
  TRAE: Stomatitis: 3 (42.9) n (%)
[1]; [9]
  Patients with any TRAE: 3 (42.9) n (%)
  TRAE: Hyperglycemia: 1 (14.3) n (%)
  TRAE: Rash: 1 (14.3) n (%)
  TRAE: Rash maculopapular: 1 (14.3) n (%)
  TRAE: Stomatitis: 2 (28.6) n (%)
[1]; [10]
  Patients with any TRAE: 2 (66.7) n (%)
  TRAE: Hyperglycemia: 1 (33.3) n (%)
  TRAE: Rash: 2 (66.7) n (%)
[1]; [11]
  Patients with any TRAE: 6 (100) n (%)
  TRAE: Decreased appetite: 1 (16.7) n (%)
  TRAE: Diarrhea: 2 (33.3) n (%)
  TRAE: Fatigue: 2 (33.3) n (%)
  TRAE: Hyperglycemia: 1 (16.7) n (%)
  TRAE: Nausea: 1 (16.7) n (%)
  TRAE: Pruritus: 1 (16.7) n (%)
  TRAE: Rash: 4 (66.7) n (%)
  TRAE: Rash maculopapular: 1 (16.7) n (%)
[1]; [12]
  Patients with any TRAE: 8 (88.9) n (%)
  TRAE: Decreased appetite: 1 (11.1) n (%)
  TRAE: Diarrhea: 2 (22.2) n (%)
  TRAE: Fatigue: 2 (22.2) n (%)
  TRAE: Hyperglycemia: 2 (22.2) n (%)
  TRAE: Nausea: 1 (11.1) n (%)
  TRAE: Pruritus: 1 (11.1) n (%)
  TRAE: Rash: 6 (66.7) n (%)
  TRAE: Rash maculopapular: 1 (11.1) n (%)
[1]; [13]
  Patients with any TRAE: 5 (55.6) n (%)
  TRAE: Fatigue: 1 (11.1) n (%)
  TRAE: Rash: 2 (22.2) n (%)
  TRAE: Rash maculopapular: 1 (11.1) n (%)
[1]; dose-escalation part, assessable patients (n = 16), cycle 1
  Patients who experienced a DLT: three
[1]; either dosing regimen
  TEAEs leading to death: No TEAEs leading to death
[1]; intermittent dosing groups
  Patients with dose interruption due to an AE: 57.1%
  Patients with dose reductions due to an AE: 42.9%
[1]; intermittent dosing groups, grade 3 skin exfoliation at 28 mg
  Patients with treatment discontinued due to a TRAE: 14.3%
[1]; o.d. dosing groups, all at 20 mg o.d.
  Patients with treatment-related serious AEs: three
[1]; o.d. dosing regimen
  Patients with AEs leading to dose interruptions: 66.7%
  Patients with AEs leading to dose reductions: 0%
[1]; o.d. dosing regimen (n = 9)
  TRAE: Diarrhea: 22.2%
  TRAE: Fatigue: 22.2%
  TRAE: Hyperglycemia: 22.2%
  TRAE: Rash: 66.7%
[1]; [14]
  Grade ≥3 TRAE: stomatitis: 28.6%
  Grade ≥3 TRAEs: 42.9%
  TRAE: Decreased appetite: 28.6%
  TRAE: Fatigue: 57.1%
  TRAE: Hyperglycemia: 42.9%
  TRAE: Pruritus: 57.1%
  TRAE: Rash: 57.1%
  TRAE: Stomatitis: 42.9%
Plasma pharmacokinetics; 16 mg o.d.
  Total exposure per week, 16 mg o.d. compared with 24-mg intermittent dosing: higher total exposure per week
Plasma pharmacokinetics; [15]
  AUC0-24: 180.7 ng·h/mL and 244.3 ng·h/mL
  AUC0-last: 180.7 ng·h/mL and 244.3 ng·h/mL
  Cmax: 12.8 ng/mL and 14.5 ng/mL
  Tmax: 3.05 h and 20.88 h
Plasma pharmacokinetics; [16]
  AUC0-24: 333 (34.7) ng·h/ml
  AUC0-last: 333 (34.7) ng·h/ml
  Cmax: 21.5 (29.2) ng/ml
Plasma pharmacokinetics; cycle 1 day 1, 20 mg o.d., N = 6, median (range)
  Tmax: 2.06 (1.15-6.42) h
Plasma pharmacokinetics; [17]
  AUC0-24: 412.8 (30.6) ng·h/ml
  AUC0-last: 290.5 (86) ng·h/ml
  Cmax: 23.2 (33.9) ng/ml
Plasma pharmacokinetics; cycle 1 day 1, 24 mg intermittent, N = 4, median (range)
  Tmax: 2 (1.98-3.65) h
Plasma pharmacokinetics; [18]
  AUC0-last: 426.3 (180.7) ng·h/ml
  Cmax: 48.1 (35.9) ng/ml
Plasma pharmacokinetics; cycle 1 day 1, 28 mg intermittent, N = 3, median (range)
  Tmax: 2 (0.92-5.65) h
Plasma pharmacokinetics; cycle 1 day 1, 28 mg intermittent, individual values (n = 2)
  AUC0-24: 754.4 ng·h/mL and 961.1 ng·h/mL
Plasma pharmacokinetics; [19]
  AUC0-last: 231.7 (157.2) ng·h/ml
  Cmax: 33.3 (34.3) ng/ml
Plasma pharmacokinetics; cycle 1 day 8, 16 mg o.d., N = 3, median (range)
  Tmax: 4.08 (2-5.5) h
Plasma pharmacokinetics; cycle 1 day 8, 16 mg o.d., individual value (n = 1)
  AUC0-24: 811.3 ^b ng·h/ml
Plasma pharmacokinetics; [20]
  AUC0-24: 924 (54.5) ng·h/ml
  AUC0-last: 924 (54.5) ng·h/ml
  Cmax: 60.1 (58.8) ng/ml
Plasma pharmacokinetics; cycle 1 day 8, 20 mg o.d., N = 6, median (range)
  Tmax: 2.33 (1.02-5.58) h
Plasma pharmacokinetics; dose range 16-28 mg, cycle 1 day 1 and day 8
  Exposure versus dose: generally increased with increasing doses; also recorded: dose-dependent increases
[2]
  Accumulation of Cmax and AUC0-24: threefold to fourfold
[3]; PIK3CA-mutant ovarian cancer
  Patients who achieved a partial response: 1 patient
[3]; patients with refractory gastrointestinal cancers
  Antitumor activity and toxicity: limited antitumor activity and manageable toxicity
kinases
  Off-target inhibition of kinases: no observed off-target inhibition of kinases

Reference: paper PMC12804367 (ESMO Open, 2025)
